Bioassay records deposited in PubChem BioAssay by Johns Hopkins Ion Channel Center.
KCNK3 block: human KCNK3 channel inhibition, primary screen; B-score at 10 µM; hit rate 0.84% among 340,000; CHO-KCNK3 thallium flux, FluxOR fluorescence; hits give low values; O14649;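 active = B-score under library mean minus 4 SD, starting fluorescence ratio at most library mean plus 5 SD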;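 note: more negative B-score means stronger inhibition of thallium flux through KCNK3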
KCNK9 block: human KCNK9 channel inhibition; Q9NPC2; hit rate 1.2% among 310,000; B-score at 10 µM; HEK293 KCNK9, FluxOR thallium flux fluorescence; hits give low values;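 active = ratio B-score over 3 SD below the library mean, with starting fluorescence within 5 SD of its mean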;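 note: negative B-score means less thallium flux so channel inhibition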
KCNQ1 inh: blocks the human KCNQ1 potassium channel; CHO-K1 KCNQ1, FluxOR thallium flux fluorescence; hits give high values; B-score at 10 µM; hit rate 1.3% among 310,000; AID 2642;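 active = compounds whose thallium flux B-score, printed positive for inhibition, exceeds three library SD while starting fluorescence stays within three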;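 note: channel opened by potassium depolarization with thallium stimulus after 20 min compound exposure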
Kir21 block: blocks the mouse Kir2.1 inward-rectifier potassium channel | P35561 | HEK293-Kir2.1, FluxOR thallium flux fluorescence; hits give low values | B-score at 10 µM | hit rate 0.85% among 310,000 | AID 1672;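 active = fluorescence ratio B-score at or below minus 3 SD of library scores, with starting-brightness B-score within 2 SD, cut at about -4.2 in these data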;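 note: channel flux triggered by added potassium and thallium sulfate stimulus; B-score of peak minus minimum fluorescence over baseline after thallium stimulus; more negative B-score means stronger Kir2.1 block with less thallium influx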
KCNQ1 act: potentiates or activates the human KCNQ1 potassium channel; AID 2648; CHO-K1 KCNQ1, thallium flux FluxOR fluorescence; hits give high values; hit rate 0.35% among 310,000; B-score at 10 µM; P51787;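 active = fluorescence ratio B-score, a plate-corrected score, at least three library SD, with initial intensity B-score within 5 SD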
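System: Stable KCNQ1 CHO-K1 line | Incubation: 90 min dye loading and 20 min compound exposure, both at room temperature | Measure: Ratio B score | Medium: Assay buffer for compound exposure, DMSO matched across wells | Compound dosing: Single-concentration screen | Probe or stimulus: K+/Tl+ depolarizing stimulus | Measured by: Kinetic FluxOR fluorescence, 10 s baseline plus 110 s post-stimulus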
hERG rescue: hERG (human) protection from proarrhythmic block. hit rate 0.51% among 310,000. AID 1511. activation (rescue from dofetilide block), less the hit threshold, % at 10 µM. CHO-hERG, FluxOR thallium flux, dofetilide IC70 present. Q12809;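 active = activation above the mean of controls blocked by dofetilide plus 5 SD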;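 note: thallium influx through hERG after potassium depolarization seen as dye fluorescence rise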
KCNQ1 block val: human KCNQ1 channel inhibition, validation assay. shares compounds with KCNQ1 inh. KCNQ1 cell line, FluxOR thallium flux fluorescence. inhibition, % at 10 µM. hit rate 93% among 1,600;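 active = primary screen active, with duplicate mean exceeding buffer control mean plus 3 SD of buffer wells, cut at about 28% in these data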
CHO Tl flux: counter-screen for KCNQ1 inhibitors: effect in parental CHO cells | fluorescence ratio (Tl flux) at 10 µM | shares compounds with KCNQ1 inh | hit rate 21% among 1,600 | AID 588366 | parental CHO-K1, FluxOR thallium flux fluorescence ratio; hits give low values; zero means no signal rise above baseline;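 active = mean of duplicate thallium-flux fluorescence ratios in parental host cells more than 5 SD below the buffer control mean, cut at about 0.38 in these data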;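 note: ratio is peak minus minimum fluorescence divided by baseline fluorescence; actives read low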
KCNQ1 APC inh: confirmation of human KCNQ1 potassium channel inhibitors by electrophysiology; KCNQ1-CHO cells, automated patch clamp current; hit rate 20% among 490; AID 624120; calls only at 10 µM; shares compounds with KCNQ1 inh;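 active = KCNQ1 current drop exceeding 3 SD of negative control wells, seen in both duplicate runs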;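 note: steady state current during a 2 s step from -80 to +40 mV; negative values mean current inhibition and positive values mean potentiation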
KCNQ2 inh: selectivity of KCNQ1 inhibitors: inhibition of rat KCNQ2 channel. AID 651746. inhibition, % at 10 µM. hit rate 71% among 1,600. shares compounds with KCNQ1 inh. KCNQ2 cells, FluxOR thallium flux fluorescence;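 active = mean percent inhibition of the KCNQ2 thallium signal more than 5 SD above the buffer-only control wells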;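 note: KCNQ2 expressed in CHO cells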
KCNQ1 KCNE1 spec: selectivity of KCNQ1 inhibitors: inhibition of human KCNQ1/KCNE1 channel. hit rate 77% among 1,600. inhibition, % at 10 µM. shares compounds with KCNQ1 inh. KCNQ1/KCNE1 cells, FluxOR thallium flux fluorescence;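 active = mean percent inhibition of duplicate wells above the buffer-only control mean plus 3 SD of those controls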
Target sequence (P51787 whole entry, looked up): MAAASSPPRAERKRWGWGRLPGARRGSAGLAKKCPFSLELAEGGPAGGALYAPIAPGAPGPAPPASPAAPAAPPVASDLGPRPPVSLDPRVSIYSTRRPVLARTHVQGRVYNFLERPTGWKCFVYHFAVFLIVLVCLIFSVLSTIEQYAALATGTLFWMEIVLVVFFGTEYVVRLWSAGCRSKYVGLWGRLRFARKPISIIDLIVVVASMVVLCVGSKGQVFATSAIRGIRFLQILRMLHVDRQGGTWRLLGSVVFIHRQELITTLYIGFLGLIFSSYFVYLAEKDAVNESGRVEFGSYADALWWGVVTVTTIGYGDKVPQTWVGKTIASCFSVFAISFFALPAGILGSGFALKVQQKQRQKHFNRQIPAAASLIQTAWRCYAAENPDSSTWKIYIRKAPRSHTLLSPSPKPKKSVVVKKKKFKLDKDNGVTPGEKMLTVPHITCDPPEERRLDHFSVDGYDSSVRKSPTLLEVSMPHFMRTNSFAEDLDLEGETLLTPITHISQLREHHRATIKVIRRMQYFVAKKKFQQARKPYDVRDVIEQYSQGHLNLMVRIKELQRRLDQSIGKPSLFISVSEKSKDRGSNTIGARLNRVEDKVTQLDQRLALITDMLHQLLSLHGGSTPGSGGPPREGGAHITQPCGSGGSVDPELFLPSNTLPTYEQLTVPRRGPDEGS
Of the large screens only hits and unclear results are named; the others gave an inactive call (follow-up assays come after a bar, where shown). Most compounds without a hit are left out; they make up all but 3.7% or so of the library.

Cc1nnc2ccc(Oc3ccc(-c4ccccc4)cc3)nn12	KCNQ1 inh 9 | KCNQ1 block val 67.0 | CHO Tl flux inactive | KCNQ2 inh inactive | KCNQ1 KCNE1 spec inactive
CCOC(=O)c1ccc(NC(=O)Nc2ccc(F)cc2)cc1	none
NS(=O)(=O)c1ccc(CCNC(=O)CSc2nc3ccccc3c(=O)n2CCC(=O)N2CCCCC2)cc1	none
CCOc1cc2c3c(c1)C1(Nc4ccccc4S1)C(=O)N3C(C)(C)CC2C (stereo not drawn)	KCNQ1 inh 8 | KCNQ1 block val 95.5 | CHO Tl flux inactive | KCNQ1 APC inh inactive | KCNQ2 inh inactive | KCNQ1 KCNE1 spec 77.0%
O=C(c1ccccc1)c1cccc(NC(=O)c2ccco2)c1	none
COc1cccc(OC)c1OCCCNC1CCCC1	none
S=C(NCCN(C1CCCCC1)C1CCCC1)Nc1cccc(Cl)c1	KCNQ1 inh 6, Kir21 block -4.5 | KCNQ1 block val 80 | CHO Tl flux inactive | KCNQ2 inh 92% | KCNQ1 KCNE1 spec inactive
COCc1cc(N2CCN(c3ccccc3F)CC2)nc(-c2ccccc2)n1	KCNQ1 inh 6 | KCNQ1 block val 51.0 | CHO Tl flux inactive | KCNQ2 inh 59.7% | KCNQ1 KCNE1 spec 139.5%
CCOc1ccc(NC(=S)Nc2ccc3nsnc3c2)cc1	KCNQ1 inh 6 | KCNQ1 block val 82 | CHO Tl flux inactive | KCNQ2 inh 70% | KCNQ1 KCNE1 spec 48%
O=C1NCC(O)=C1C=Nc1ccccc1O	none
OCCNc1c2ccccc2nc2c(F)c(F)c(F)c(F)c12	KCNQ1 inh 6 | KCNQ1 block val 84.0 | CHO Tl flux 0.372 | KCNQ2 inh 105.0% | KCNQ1 KCNE1 spec 101.0%
CCCCOCCCNc1ncnc2c1[nH]c1ccccc12	KCNQ1 inh 9, Kir21 block -9.62 | KCNQ1 block val 153.5 | CHO Tl flux 0.357 | KCNQ2 inh 120.7% | KCNQ1 KCNE1 spec 198.5%
CCCc1nc(SCc2ccccn2)c2c(=O)n(C)c(=O)n(C)c2n1	none
CCCNC(=O)NS(=O)(=O)c1ccc(Cl)cc1	none
S=c1[nH]nc(CNc2cccc(Cl)c2)o1	none
CCCn1nnnc1COc1ccc(C(N)=O)cc1	none
Cc1cccc2[nH]c3c(N4CC=C(c5ccc(F)cc5)CC4)ncnc3c12	KCNQ1 inh 14 | KCNQ1 block val 162 | CHO Tl flux 0.33 | KCNQ2 inh 134% | KCNQ1 KCNE1 spec active
CSc1ccc(S(=O)(=O)N2c3ccccc3CC2C)cc1 (stereo not drawn)	KCNQ1 inh 6 | KCNQ1 block val 104.5 | CHO Tl flux inactive | KCNQ1 APC inh active | KCNQ2 inh 99.0% | KCNQ1 KCNE1 spec 142.0%
CCOC(=O)C1=C(COC(=O)COc2ccc(C#N)cc2)NC(=O)NC1C (stereo not drawn)	none
O=C(c1ccc(Cl)s1)N1CCN(S(=O)(=O)c2ccc(Cl)cc2)CC1	none (no result: KCNK9 block, KCNQ1 inh, Kir21 block, KCNQ1 act, hERG rescue)
C[N+]1(CN2C(=O)C3C4C=CC(C4)C3C2=O)CCCCC1 (stereo not drawn)	none
Cc1cc2nc3c(=O)[nH]c(=S)[nH]c3nc2cc1NC(=O)C(F)(F)F	KCNK9 block -7.2, KCNQ1 inh 11 | KCNQ1 block val 66 | CHO Tl flux 0.33 | KCNQ2 inh inactive | KCNQ1 KCNE1 spec 151%
COc1ccc(C2c3ccsc3CCN2C(=O)C(C)(C)C)cc1 (stereo not drawn)	KCNQ1 inh 8 | KCNQ1 block val 116 | CHO Tl flux 0.37 | KCNQ2 inh 82% | KCNQ1 KCNE1 spec 152%
CCN(CC)c1nc2ccccc2n(Cc2cccc(OC)c2)c1=O	KCNQ1 inh 6 | KCNQ1 block val 109.0 | CHO Tl flux inactive | KCNQ1 APC inh inactive | KCNQ2 inh 99.3% | KCNQ1 KCNE1 spec 170.0%
COc1ccc(-n2cc(-c3ccccc3)nc2SC)cc1	KCNQ1 inh 6 | KCNQ1 block val 94 | CHO Tl flux inactive | KCNQ1 APC inh inactive | KCNQ2 inh 86% | KCNQ1 KCNE1 spec 130%
O=C(CSc1nnc2n1CCCN2C(=S)Nc1ccc(Cl)cc1)c1ccccc1	KCNQ1 inh 9 | KCNQ1 block val 102.5 | CHO Tl flux inactive | KCNQ1 APC inh inactive | KCNQ2 inh inactive | KCNQ1 KCNE1 spec 70.0%
Cc1ccc(F)cc1NCC(=O)Nc1ccc(Br)cc1	KCNQ1 inh 8 | KCNQ1 block val 70 | CHO Tl flux inactive | KCNQ2 inh 99% | KCNQ1 KCNE1 spec 78%
Cc1ccc(CNC(=O)CCSCCC(=O)NCc2ccc(C)cc2)cc1	none
CN(C)/C=N/C(=S)Nc1ccc(Cl)cc1Cl	none
CCCCCCC(=O)Nc1ccc(Br)cn1	none
CCOC(=O)C1CCN(c2ncnc3c2c(-c2ccccc2)cn3-c2ccccc2)CC1	KCNQ1 inh 9 | KCNQ1 block val 137.5 | CHO Tl flux inactive | KCNQ1 APC inh inactive | KCNQ2 inh 104.0% | KCNQ1 KCNE1 spec active
CCOc1ccc(NC(=O)CSc2nc3ccsc3c(=O)n2CCC(=O)O)cc1	none
FC(F)(F)c1cccc(NC(=S)NCC2COc3ccccc3O2)c1 (stereo not drawn)	KCNQ1 inh 7 | KCNQ1 block val 58.5 | CHO Tl flux inactive | KCNQ2 inh 64.7% | KCNQ1 KCNE1 spec 43.5%
O=C(NC(c1cccnc1)C(F)(F)F)c1cc(COc2ccc3c(c2)CCCC3)on1 (stereo not drawn)	KCNQ1 inh 16 | KCNQ1 block val 138 | CHO Tl flux 0.36 | KCNQ2 inh 118% | KCNQ1 KCNE1 spec active
CC1(C)Cc2ccccc2-c2nc(-c3ccccc3)oc(=O)c21	KCNQ1 inh 10 | KCNQ1 block val 102 | CHO Tl flux inactive | KCNQ2 inh 99% | KCNQ1 KCNE1 spec 130%
CCN(CC)c1nc(-c2ccccc2)ncc1S(=O)(=O)c1ccc(C)cc1	KCNQ1 inh 6 | KCNQ1 block val 84 | CHO Tl flux inactive | KCNQ2 inh 80% | KCNQ1 KCNE1 spec 130%
COc1ccc(S(=O)(=O)N(C)C)cc1NC(=O)COC(=O)C1CC1	none (no result: KCNK9 block, KCNQ1 inh, Kir21 block, KCNQ1 act, hERG rescue)
